What is called MIC is the lowest concentration found to suppress growth. Read a high MIC as a less susceptible organism.

In brackets after ≈: the same amount, converted by molar mass.

The subject of one test is Enterococcus. The experiment in a line: Antibiotic activity was determined against Enterococcus (3). The test is classed as functional. A digest of the protocol: (§1)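 Inhibitory concentrations against the strains of each species were expressed as a ratio to the inhibitory concentration of thienamycin, the reference carbapenem, in the same strains.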
In the next test the test system is Escherichia coli. The experiment in a line: Antibiotic activity was determined against Escherichia coli(5). The class given is functional. The gist of the method:
as §1

A further test relates to Enterobacter. Briefly: Antibiotic activity was determined against Enterobacter species (6). The test is classed as functional. A digest of the protocol: as §1
The subject of another test is Klebsiella sp. The experiment in a line: Antibiotic activity was determined against Klebsiella species (5). The test is classed as functional. The gist of the method: as §1
Another test concerns Proteus. Briefly: Antibiotic activity was determined against Proteus species (5). The test is classed as functional, Proteus sp. The gist of the method: as §1
For another test, the system named is Pseudomonas aeruginosa. Briefly: Antibiotic activity was determined against Pseudomonas aeruginosa (5). The class given is functional. The gist of the method:
as §1

A further test has as its system Serratia. The experiment in a line: Antibiotic activity was determined against Serratia species (2). The class given is functional. A digest of the protocol: as §1
A further test concerns Staphylococcus aureus. The experiment in a line: Antibiotic activity was determined against Staphylococcus aureus (5). The test is classed as functional. The gist of the method: as §1
Test [1] has as its target T1, Dipeptidase 1 (Homo sapiens) (UniProt P16444).
T1 sequence (whole entry): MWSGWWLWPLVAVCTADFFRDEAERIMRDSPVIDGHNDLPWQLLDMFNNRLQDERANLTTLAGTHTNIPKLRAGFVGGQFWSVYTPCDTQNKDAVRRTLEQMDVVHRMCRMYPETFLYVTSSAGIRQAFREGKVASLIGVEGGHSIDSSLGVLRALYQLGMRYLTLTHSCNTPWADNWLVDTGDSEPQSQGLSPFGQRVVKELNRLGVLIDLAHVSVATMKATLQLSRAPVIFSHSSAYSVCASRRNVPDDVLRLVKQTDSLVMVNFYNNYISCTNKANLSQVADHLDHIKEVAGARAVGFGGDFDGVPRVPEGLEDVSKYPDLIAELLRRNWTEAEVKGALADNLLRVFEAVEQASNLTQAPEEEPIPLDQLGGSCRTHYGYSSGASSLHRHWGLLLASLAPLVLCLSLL
The experiment in a line: Susceptibility to mammalian dehydropeptidase DHP-1 relative to thienamycin.

With `CC(O)[C@H]1C(=O)N2C(C(=O)O)=C(c3ccc(CN)cc3)C[C@H]12` (stereo not given in full), the MIC in the test with Enterococcus turned out to be 9.2 µg/mL (≈ 30.4 µM); in the test on Escherichia coli, 3.5 µg/mL (≈ 11.6 µM); with Enterobacter it was 11 µg/mL (≈ 36.4 µM); against Klebsiella sp., 3.2 µg/mL (≈ 10.6 µM); in the test on Proteus it was 6.5 µg/mL (≈ 21.5 µM); in the test with Pseudomonas aeruginosa, 0.3 µg/mL (≈ 0.992 µM). For the same molecule, the results for the minimal inhibitory concentration (MIC) against Serratia and in the test on Staphylococcus aureus were 5.3 µg/mL (≈ 17.5 µM) and 1.5 µg/mL (≈ 4.96 µM), respectively.
Turning to `O=C(O)C1=C(c2cccnc2)CC2CC(=O)N12` (stereo not given), the Relative susceptibility in test [1] came to 0.3. Further, the minimum inhibitory concentration (MIC) in the test with Enterococcus was 0.15 µg/mL (≈ 0.652 µM); against Escherichia coli, 0.01 µg/mL (≈ 0.0434 µM); against Enterobacter it was 0.02 µg/mL (≈ 0.0869 µM); against Klebsiella sp., 0.02 µg/mL (≈ 0.0869 µM); against Proteus it was 0.03 µg/mL (≈ 0.13 µM); with Pseudomonas aeruginosa, 0.1 µg/mL (≈ 0.434 µM). Also, the MIC in the test on Serratia was determined as 0.01 µg/mL (≈ 0.0434 µM); in the test with Staphylococcus aureus, 0.002 µg/mL (≈ 0.00869 µM).
`C[C@H](O)[C@H]1C(=O)N2C(C(=O)O)=C(c3ccc(CN)cc3)C[C@H]12` returned a Relative susceptibility in [1] of 0.02.
In test [1], `C[C@@H](O)[C@H]1C(=O)N2C(C(=O)[O-])=C(c3cccnc3)C[C@H]12.[K+]` had a Relative susceptibility of 0.4. For the same molecule, the MIC against Enterococcus is 6 µg/mL; against Escherichia coli it was 9 µg/mL; with Enterobacter, 20 µg/mL; with Klebsiella sp., 7 µg/mL; in the test on Proteus it was 17 µg/mL; with Pseudomonas aeruginosa, 0.05 µg/mL. For the same molecule, the MIC in the test on Serratia is 28 µg/mL; with Staphylococcus aureus, 1.5 µg/mL.
Consider `C[C@@H](O)[C@H]1C(=O)N2C(C(=O)[O-])=C(c3ccc(O)cc3)C[C@H]12.[K+]`, for which the Relative susceptibility in test [1] turned out to be 0.2. Besides, the MIC against Enterococcus turned out to be 7.5 µg/mL; with Escherichia coli it was 2.8 µg/mL; with Enterobacter, 1.7 µg/mL; in the test on Klebsiella sp., 0.7 µg/mL; with Proteus, 8 µg/mL; against Pseudomonas aeruginosa, 0.06 µg/mL. Also, the MIC against Serratia was 2.3 µg/mL; in the test with Staphylococcus aureus, 0.4 µg/mL.
`C[C@@H](O)[C@H]1C(=O)N2C(C(=O)O)=C(c3ccc(CN)nc3)C[C@H]12` displayed a Relative susceptibility in test [1] of 0.1. For the same molecule, the MIC against Enterococcus stood at 8 µg/mL (≈ 26.4 µM); in the test with Escherichia coli, 3 µg/mL (≈ 9.89 µM); against Enterobacter, 5.7 µg/mL (≈ 18.8 µM); in the test with Klebsiella sp., 3 µg/mL (≈ 9.89 µM); against Proteus it was 3.2 µg/mL (≈ 10.5 µM); against Pseudomonas aeruginosa, 0.2 µg/mL (≈ 0.659 µM). Besides, the minimum inhibitory concentration (MIC) stood at 5.3 µg/mL (≈ 17.5 µM) in the test on Serratia and 1.9 µg/mL (≈ 6.26 µM) with Staphylococcus aureus.
With `C[C@@H](O)[C@H]1C(=O)N2C(C(=O)[O-])=C(c3ccccc3)C[C@H]12.[K+]`, in test [1], the Relative susceptibility stood at 0.2. The MIC was found to be 5.7 µg/mL in the test with Enterococcus; 2.5 µg/mL against Escherichia coli; 4.6 µg/mL in the test on Enterobacter; 1.4 µg/mL in the test with Klebsiella sp.; 10 µg/mL against Proteus; 0.03 µg/mL against Pseudomonas aeruginosa. Also, the minimum inhibitory concentration (MIC) against Serratia was determined as 10 µg/mL; against Staphylococcus aureus, 0.5 µg/mL.
The molecule `C[C@@H](O)[C@H]1C(=O)N2C(C(=O)[O-])=C(c3ccccc3)[C@H](C)[C@H]12.[K+]` registered a Relative susceptibility in [1] of 0.25. The MIC against Enterococcus was determined as 2 µg/mL; with Escherichia coli, 0.5 µg/mL; in the test with Enterobacter it was 0.3 µg/mL; in the test on Klebsiella sp., 0.3 µg/mL; against Proteus, 3.5 µg/mL; against Pseudomonas aeruginosa it was 0.02 µg/mL. Also, the minimum inhibitory concentration (MIC) against Serratia was determined as 1 µg/mL; with Staphylococcus aureus, 0.2 µg/mL.
On to `O=C(O)C1=C(c2ccccc2)CC2CC(=O)N12` (stereo not given), for which the Relative susceptibility in test [1] was 0.35. For the same molecule, the MIC against Enterococcus is 1 µg/mL (≈ 4.36 µM); with Escherichia coli it was 0.1 µg/mL (≈ 0.436 µM); in the test on Enterobacter, 0.2 µg/mL (≈ 0.872 µM); with Klebsiella sp., 0.04 µg/mL (≈ 0.174 µM); in the test on Proteus, 0.03 µg/mL (≈ 0.131 µM); with Pseudomonas aeruginosa it was 0.03 µg/mL (≈ 0.131 µM). The values for the MIC against Serratia and in the test with Staphylococcus aureus were 0.01 µg/mL (≈ 0.0436 µM) and 0.02 µg/mL (≈ 0.0872 µM), respectively.
As to `C[C@@H](O)[C@H]1C(=O)N2C(C(=O)O)=C(c3ccc(CN)nc3)[C@H](C)[C@H]12`, in test [1], the Relative susceptibility was 0.16. Further, the MIC in the test with Enterococcus is 2.8 µg/mL (≈ 8.82 µM); against Escherichia coli, 1.5 µg/mL (≈ 4.73 µM); with Enterobacter, 3.5 µg/mL (≈ 11 µM); with Klebsiella sp., 2.8 µg/mL (≈ 8.82 µM); with Proteus, 2.5 µg/mL (≈ 7.88 µM); with Pseudomonas aeruginosa, 0.08 µg/mL (≈ 0.252 µM). For the same molecule, the minimum inhibitory concentration (MIC) with Serratia was 3.2 µg/mL (≈ 10.1 µM); in the test with Staphylococcus aureus it was 0.5 µg/mL (≈ 1.58 µM).
With `C[C@@H](O)[C@H]1C(=O)N2C(C(=O)[O-])=C(c3cccnc3)[C@H](C)[C@H]12.[K+]`, in [1], the Relative susceptibility was 0.7. For the same molecule, the minimal inhibitory concentration (MIC) against Enterococcus was found to be 2.5 µg/mL; against Escherichia coli, 12 µg/mL; in the test with Enterobacter it was 13 µg/mL; in the test with Klebsiella sp., 7 µg/mL; with Proteus it was 7 µg/mL; with Pseudomonas aeruginosa it was 0.05 µg/mL. For the same molecule, the MIC in the test on Serratia is 13 µg/mL; with Staphylococcus aureus, 1 µg/mL.
For the molecule `C[C@@H](O)[C@H]1C(=O)N2C(C(=O)[O-])=C(c3ccc(CO)cc3)[C@H](C)[C@H]12.[K+]`, the Relative susceptibility in test [1] stood at 0.22. Further, the minimal inhibitory concentration (MIC) with Enterococcus came out at 1.4 µg/mL; in the test with Escherichia coli, 0.9 µg/mL; against Enterobacter, 1.1 µg/mL; against Klebsiella sp., 0.7 µg/mL; against Proteus, 5.3 µg/mL; with Pseudomonas aeruginosa, 0.02 µg/mL. For the same molecule, the MIC came to 1.2 µg/mL against Serratia and 0.2 µg/mL in the test on Staphylococcus aureus.
In test [1], `C[C@@H](O)[C@H]1C(=O)N2C(C(=O)O)=C(SCCN)C[C@H]12` [THIENAMYCIN] yielded a Relative susceptibility of 1. Further, the MIC against Enterococcus worked out at 5 µg/mL (≈ 18.4 µM); in the test with Escherichia coli it was 0.3 µg/mL (≈ 1.1 µM); in the test with Enterobacter, 1.4 µg/mL (≈ 5.14 µM); in the test on Klebsiella sp., 1.3 µg/mL (≈ 4.77 µM); with Proteus, 7.5 µg/mL (≈ 27.5 µM); against Pseudomonas aeruginosa, 5.8 µg/mL (≈ 21.3 µM). For the same molecule, the figures for the MIC in the test on Serratia and against Staphylococcus aureus were 2.5 µg/mL (≈ 9.18 µM) and 0.04 µg/mL (≈ 0.147 µM), respectively.
For `C[C@@H](O)[C@H]1C(=O)N2C(C(=O)[O-])=C(c3ccc(CO)cc3)C[C@H]12.[K+]`, the Relative susceptibility in test [1] worked out at 0.28. Also, the MIC against Enterococcus worked out at 5 µg/mL; against Escherichia coli it was 2 µg/mL; in the test with Enterobacter, 4 µg/mL; in the test on Klebsiella sp. it was 2.3 µg/mL; in the test with Proteus, 15 µg/mL; in the test with Pseudomonas aeruginosa it was 0.02 µg/mL. The MIC with Serratia came out at 7 µg/mL; against Staphylococcus aureus, 1 µg/mL.
`C[C@@H](O)[C@H]1C(=O)N2C(C(=O)O)=C(c3ccc(CN)cc3)[C@H](C)[C@H]12` came in with a Relative susceptibility in test [1] of 0.07. In addition, the MIC stood at 3 µg/mL (≈ 9.48 µM) in the test with Enterococcus; 1.6 µg/mL (≈ 5.06 µM) against Escherichia coli; 2.5 µg/mL (≈ 7.9 µM) in the test with Enterobacter; 1.7 µg/mL (≈ 5.37 µM) against Klebsiella sp.; 2 µg/mL (≈ 6.32 µM) in the test with Proteus; 0.13 µg/mL (≈ 0.411 µM) in the test with Pseudomonas aeruginosa. Further, the minimal inhibitory concentration (MIC) stood at 6.5 µg/mL (≈ 20.5 µM) in the test on Serratia and 0.4 µg/mL (≈ 1.26 µM) against Staphylococcus aureus.
`C[C@@H]1C(c2cccnc2)=C(C(=O)[O-])N2C(=O)[C@H]([C@@H](C)O)[C@@H]12.[K+]` yielded a Relative susceptibility in test [1] of 0.1. Also, the minimal inhibitory concentration (MIC) came to 0.15 µg/mL with Enterococcus; 3.5 µg/mL in the test with Escherichia coli; 5 µg/mL in the test on Enterobacter; 2.5 µg/mL against Klebsiella sp.; 2.5 µg/mL against Proteus; 0.03 µg/mL in the test on Pseudomonas aeruginosa. Besides, the minimal inhibitory concentration (MIC) is 22 µg/mL against Serratia and 0.15 µg/mL in the test on Staphylococcus aureus.
